An excerpt weighted towards active compounds, which were near 11% of everything screened.
D1 allo mod = allosteric modulators of human D1 dopamine receptor. B-score at 10 µM. HEK293 D1, CRE-luciferase, dopamine EC30 potentiation; actives deviate in either direction. actives 5.9% (n = 58,000). AID 641. P21728;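 active = luminescence count or its row- and column-corrected plate score outside the 99.7% band of the plate's sample wells, on either side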
M1 ag = agonists of M1 muscarinic receptor | actives 3% (n = 64,000) | AID 626 | CHO-M1 cells, Fluo-4 calcium fluorescence, agonist mode; hits give high values | B-score at 10 µM;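 active = fluorescence rise, raw or as B-score row- and column-corrected plate score, outside the 99.7% band of its plate's samples, either direction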
S1P3 ag = S1P3 (human) receptor agonism; Q99500; S1P3 NFAT-BLA reporter cells, FRET ratio; relative to 1 µM S1P, basal subtracted; activation, % at 4.5 µM; actives 0.1% (n = 60,000);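 active = activation above the screen-wide mean plus 3 SD, cut at about 4.5% in these data, passing the limit was not always enough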
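Benchmarks: high control 1 µM S1P / System: stable CHO line with human S1P3, Gα16, NFAT-BLA reporter / Dosing: single compound concentration, 4.5 µM final / Timing: 4 h compound at 37 °C, 2 h substrate at RT / Measured by: FRET β-lactamase substrate fluorescence, excitation 405 nm, 460/535 nm emission ratio, background-subtracted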
TNAP act mid DEA = activates human TNAP at intermediate phosphate acceptor concentration; P05186; purified TNAP, CDP-star luminescence, 100 mM DEA, 30 min; hits give high values; scale: 0 levamisole-inhibited, 1 vehicle-only enzyme; activation factor at 20 µM; 64,000 tested, under 10 active;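 active = activation factor of at least 2 at 20 µM, relative to controls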
M1 antagonist = blocks the rat M1 muscarinic receptor response to acetylcholine; P08482; CHO-M1 cells, Fluo-4 calcium, ACh EC80 antagonist mode; hits give low values; B-score at 10 µM; actives 3.4% (n = 64,000);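 active = calcium fluorescence response, raw or row-and-column corrected B-score, differing from the plate sample mean either way at a set confidence level, mostly lower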
Target sequence (P08482 whole entry, looked up): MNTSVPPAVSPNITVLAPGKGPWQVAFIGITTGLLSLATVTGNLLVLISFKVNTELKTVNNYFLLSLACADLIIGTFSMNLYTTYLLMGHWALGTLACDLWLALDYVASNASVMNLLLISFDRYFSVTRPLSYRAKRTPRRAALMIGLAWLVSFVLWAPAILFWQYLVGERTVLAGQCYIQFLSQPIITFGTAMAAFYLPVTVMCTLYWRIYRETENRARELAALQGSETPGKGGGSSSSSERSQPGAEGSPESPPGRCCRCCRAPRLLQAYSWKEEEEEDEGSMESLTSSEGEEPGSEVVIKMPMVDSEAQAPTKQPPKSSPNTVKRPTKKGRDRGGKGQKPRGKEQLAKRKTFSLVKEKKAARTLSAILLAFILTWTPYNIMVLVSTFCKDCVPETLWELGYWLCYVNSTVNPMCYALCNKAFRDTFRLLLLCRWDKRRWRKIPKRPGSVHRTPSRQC
S1P1 ag-PAM = S1P1 (human) agonism or agonism potentiation. S1P1 CRE-bla cells, forskolin, beta-lactamase FRET, potentiator mode; S1P1 agonist co-added at EC20, 2 nM; 100% = saturating reference agonist, 0% = basal. activation, % at 9.5 µM. AID 449. actives 0.57% (n = 56,000);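 active = activation above a cutoff set at the mean activation of all tested compounds plus 3 SD, cut at about 54% in these data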;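 also: forskolin at 4 µM as EC80 and the EC20 agonist is SEW2871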
Of the large screens only hits and unclear results are named; the others gave an inactive call.

CCOC(=O)/C=C1\SCC(=O)N1CCOc1cccc(Br)c1	none (no result: S1P3 ag, S1P1 ag-PAM)
COc1ccc(CNc2nc3c(c(C(F)(F)F)n2)CCCCC3)cc1	none (no result: D1 allo mod, S1P3 ag, S1P1 ag-PAM)
Cn1nc(-c2ccccc2)c2nc3ccccc3nc21	M1 ag 133, M1 antagonist 4.5
COCCN1CN=C(Nc2nc(C)c3ccc(C)cc3n2)NC1	M1 antagonist -7.3
COc1ccc(NC(=O)CCc2nc(-c3ccccc3F)no2)cc1	none
Cc1cccc(-c2nc3ccccc3c3nncn23)c1	D1 allo mod 14
Cc1ccccc1C(=O)/C=C1\NC(=O)CS1	none
Cc1cccn2c(=O)c3cc(C(=O)N4c5ccccc5CC4C)n(C)c3nc12 (stereo not given)	D1 allo mod -4.83
O=C(NCc1ccc(F)cc1)C1CCC(=O)N1C1CCCCC1 (stereo not given)	none
Cc1ccc(NC(=O)CN(c2ccccc2F)S(C)(=O)=O)cc1	none (no result: M1 ag, M1 antagonist, S1P1 ag-PAM)
Cn1c(=O)c2c(nc(Br)n2CCc2ccccc2)n(C)c1=O	D1 allo mod -3.79
Cc1cccc(-c2c3c(=O)n(C)c(=O)n(C)c3cn2C(C)(C)C)c1	none
CC(C)(C)N1C(=O)c2ccc(C(=O)NCc3ccco3)cc2C1=O	none (no result: D1 allo mod)
Cc1cc(C)n2nc(NCc3cccc(Br)c3)nc2n1	none (no result: D1 allo mod)
CC1(c2ccc(Cl)cc2)NC(=O)N(CC(=O)NC(=O)NCc2ccco2)C1=O (stereo not given)	none
Cn1cnnc1SCc1ccc(C(=O)O)cc1	M1 antagonist 2.1 (no result: S1P3 ag, S1P1 ag-PAM)
O=C(c1cc2ccccc2o1)N1CCN=C1SCc1cccnc1	D1 allo mod -1.8
Cc1ccccc1-c1nnc(SCc2ccccc2F)o1	S1P1 ag-PAM 89
Cn1c(=O)[nH]c(=O)c2c1nc(NCCCO)n2CCCc1ccccc1	none
Fc1ccc(N2CCN(C(c3cccs3)c3nnnn3C3CCCC3)CC2)cc1 (stereo not given)	none
COC(=O)CCn1nnc(-c2ccc(C(C)C)cc2)n1	D1 allo mod -2.52
Cc1ccc(C(C)C)c(OCC(O)CN2CC(C)OC(C)C2)c1 (stereo not given)	D1 allo mod -3.51
O=S(=O)(N1CCOCC1)n1c(Cc2ccccc2)nc2ccccc21	D1 allo mod 4.4
Cn1nnnc1SCc1csc(Nc2ccccc2)n1	none
Cc1sccc1C1C(C#N)=C(N)SC(N)=C1C#N	M1 ag 130
CCOC(=O)c1cc(-c2ccco2)nc2c1c(C)nn2CCC#N	M1 antagonist 1.1
O=C(c1ccc(S(=O)(=O)N2CCOCC2)cc1)N1CCc2ccccc2C1	none (no result: S1P1 ag-PAM)
C/C=C/c1ccc(Oc2nnnn2-c2ccc(C(N)=O)cc2)c(OC)c1	D1 allo mod -6.5
O=C(Cn1nnc(-c2ccccc2F)n1)Nc1ccc(C(=O)N2CCOCC2)cc1	none
NC(=O)CSc1nnc(-c2ccc(S(=O)(=O)N3CCOCC3)cc2)n1Cc1ccccc1	M1 antagonist 2.3 (no result: D1 allo mod)
Cc1ccc(C(=O)Nc2nc(COc3ccccc3)cs2)s1	S1P1 ag-PAM 98
O=C(CSc1ncnc2ccccc12)N1CCN(c2ccccc2)CC1	none
COC(=O)CC1C(=O)NCCN1C(=O)Nc1ccccc1 (stereo not given)	none
CCN(CCNC(=O)C1CCN(S(=O)(=O)c2cccc3nsnc23)CC1)c1ccccc1	D1 allo mod -2.95
O=C(OCC(F)(F)C(F)F)c1ccccc1C(=O)Oc1ccc(F)cc1F	none
O=C(Cn1nc(-c2ccccc2)ccc1=O)NCCN1CCN(Cc2ccccc2)CC1	D1 allo mod -5
CC(=O)Nc1c(C(=O)c2ccccc2)oc2ccccc12	D1 allo mod 6.01
Cc1ccccc1-n1c(SCc2c(C)noc2C)nnc1-c1c[nH]c2ccccc12	D1 allo mod -6.2
Cc1ccc(S(=O)(=O)N(C)CC(=O)NC2CC(C)(C)NC(C)(C)C2)cc1	none
O=C(CCN1C(=O)C2C3C=CC(C3)C2C1=O)Nc1ccc(F)cc1 (stereo not given)	none
Cc1ccc(CSC2=NCCN2C(=O)C2CC2)cc1	none
Cc1onc(-c2ccccc2Cl)c1C(=O)N1CCN(c2ccccc2)CC1	D1 allo mod -2.4
CCOc1ccc(C(=O)Nc2c(C(N)=O)oc3ccccc23)cc1	S1P1 ag-PAM 54.0 (no result: TNAP act mid DEA)
O=C(OCCNc1ncc(C(F)(F)F)cc1Cl)c1ccc(S(=O)(=O)N2CCOCC2)cc1	none (no result: S1P3 ag, S1P1 ag-PAM)
CC1CCCC(NC(=O)c2ccc3c(=O)n(CC4CCCO4)c(=O)[nH]c3c2)C1C (stereo not given)	none
CCCOc1ccc(-c2nnc(-c3ccco3)o2)cc1	D1 allo mod -4.7
O=c1oc2c(CN3CCOCC3)c(O)ccc2c2c1CCC2	none
Cc1c(C(=O)NC(C)C)oc2c1-c1[nH]ncc1CC2	none
Cc1c(C(=O)NC2=NCCS2)oc2ccccc12	D1 allo mod -4.9
Cn1c(C(=O)NCC2CCCO2)cc2c(=O)n(C)c3ccccc3c21 (stereo not given)	none
CS(=O)(=O)c1ccc2nc(NC(=O)c3cccs3)sc2c1	D1 allo mod -5.7 (no result: S1P1 ag-PAM)
Cc1cc(NC(=O)c2cccc(S(=O)(=O)N3CCCCCC3)c2)n(-c2ccccn2)n1	none
CC1(c2ccccc2)NC(=O)N(CC(=O)Nc2cccc(C#N)c2)C1=O (stereo not given)	none
NS(=O)(=O)c1ccc(CCNC2CC(=O)N(Cc3ccccc3)C2=O)cc1 (stereo not given)	none
Cc1nc(NC2=NCN(Cc3ccccc3)CN2)nc2ccccc12	M1 ag 4.5
CCOC(=O)Cc1nnc(NC(=O)c2cccc(OCC)c2)s1	none
CCOC(=O)c1oc2c(CN3CCN(C)CC3)c(O)ccc2c(=O)c1-c1ccccc1OC	M1 antagonist 0.81
COc1ccc(CC(C(=O)Nc2cccc(F)c2)c2nn[nH]n2)c(OC)c1 (stereo not given)	none (no result: D1 allo mod)
COc1ccccc1N1CCN(C(=O)Cn2nc(C(F)(F)F)c3c2CCC3)CC1	none
CN(C)c1ccc(C2CC(=O)NC3=C2C(=O)CC(C)(C)C3)cc1 (stereo not given)	none (no result: D1 allo mod)
CCCN1C2CCCC1CC(NC(=O)c1ccc(F)cc1)C2 (stereo not given)	D1 allo mod -2.2
Cc1nc2ccc(NC(=O)Cc3cccs3)cc2s1	none (no result: D1 allo mod)
N#CCCS(=O)(=O)c1nnnn1-c1ccccc1	S1P1 ag-PAM 70.0
CC1Cc2cc(-c3csc(NC(=O)Cc4cccs4)n3)ccc2N1S(C)(=O)=O (stereo not given)	S1P1 ag-PAM 56.9
Cc1cc(-c2ccco2)n(CC(=O)O)n1	D1 allo mod -4.33
COCCCNC(=O)c1cc2c(=O)n3cccc(C)c3nc2n(C(C)C)c1=N	none
CCOc1ccc(-c2nc(-c3ccc(OC)cc3)no2)cc1OCC	S1P1 ag-PAM 98.4
Cc1nonc1NC(=O)CSc1nc2cc(Cl)ccc2c2c1CCCC2	D1 allo mod -2.5 (no result: S1P3 ag, S1P1 ag-PAM)

High-throughput results as filed in PubChem BioAssay.
